{"source": "paper PMC7004556", "about": "(Cancer Science, 2020)", "key": {"[1]": {"tested_on": "patients with advanced solid tumors", "assay": "Phase I dose escalation: safety and tolerability", "format": "in vivo, human", "how_it_was_run": "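Patients received a single 1 mg oral dose on cycle 0 day 1, then a washout on days 2-7. Oral once-daily dosing followed in 28-day cycles from day 8-10. Doses were escalated by mTPI design (target DLT rate 25% ± 5%). DLTs were assessed over cycles 0-1 against predefined haematological, non-haematological, calcification and hyperphosphataemia criteria. AEs were coded by MedDRA v20.1 and graded by CTCAE v4.03.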"}, "Phase I pharmacokinetics": {"assay": "Phase I pharmacokinetics", "format": "in vivo, human", "settings": "for AUC(0‐t) / C avg / C max / C min / T max / AUC(0‐inf) / CL/F / T 1/2 / Vz/F: oral; for T max: median (range)", "how_it_was_run": "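Plasma was sampled predose in all cycles and after dosing up to cycle 3. Plasma (100 µL) plus IS and 5 mmol/L ammonium hydrogen carbonate underwent solid-phase extraction, with methanol/formic acid elution. Drug in plasma and urine was quantified by LC-MS/MS: ODS column at 40°C, isocratic 40:60 water/acetonitrile-water with 15 mmol/L ammonium hydrogen carbonate, 0.25 mL/minute, positive-mode MRM. Parameters came from non-compartmental analysis.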"}, "FGFR pathway": {"tested_on": "FGFR pathway", "assay": "Pharmacodynamic markers of FGFR pathway inhibition", "format": "in vivo, human", "settings": "QD", "how_it_was_run": "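Blood was drawn before dosing in cycles 0, 1 and later odd cycles, and after the cycle 0 dose on days 1-4. FGF23 was measured by solid-phase sandwich ELISA (mouse anti-human FGF23 capture, peroxidase-conjugated mouse anti-human FGF23 detection, colorimetric). 1,25-(OH)2-vitamin D was measured by double-antibody RIA (sheep antibody 16-18 h, 125I tracer, cellulose-conjugated donkey anti-sheep IgG, γ-counting). Serum phosphate was also tracked.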"}, "advanced solid tumors": {"tested_on": "advanced solid tumors", "assay": "Antitumor activity by RECIST v1.1 in phase I", "format": "in vivo, human", "how_it_was_run": "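Tumours assessed by CT and/or MRI per RECIST v1.1 at screening, every 8 weeks from cycle 1 day 1, and at discontinuation. Oral once-daily dosing ran in 28-day cycles. Best overall response was scored in patients with ≥1 RECIST target lesion. The efficacy set covered treated patients with a baseline and ≥1 post-baseline assessment.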"}, "FGFR": {"tested_on": "FGFR", "settings": "SNU‐16 cells, dose‐dependent; cited from earlier work"}, "[2]": {"tested_on": "tumors harboring FGFR abnormalities", "settings": "mice with tumors metastasized to the lung; cited from earlier work"}, "[3]": {"settings": "repeated dose QD, 30 mg (n = 2), mean"}, "[4]": {"settings": "repeated dose QD, 60 mg (n = 2), mean"}, "[5]": {"settings": "repeated dose QD, 100 mg (n = 3), mean ± SD"}, "[6]": {"settings": "repeated dose QD, 140 mg (n = 3), mean ± SD"}, "[7]": {"settings": "repeated dose QD, 180 mg (n = 3), mean ± SD"}, "[8]": {"settings": "single dose, 30 mg (n = 2), mean"}, "[9]": {"settings": "single dose, 60 mg (n = 3), mean ± SD"}, "[10]": {"settings": "single dose, 100 mg (n = 3), mean ± SD"}, "[11]": {"settings": "single dose, 140 mg (n = 3), mean ± SD"}, "[12]": {"settings": "single dose, 180 mg (n = 3), mean ± SD"}}, "note": "Marks after values point to notes of the source that are not given here."}
{"smiles": "CNC(=O)n1ccc2cc(Oc3ccnc(NC(=O)c4ccc(C5CCN(CCO)CC5)cc4)c3)c(OCCOC)cc21", "note": "[E7090]", "values": [{"measurement": "TEAE‐related dose interruption: decreased neutrophil count", "setting": "[1]; in vivo", "value": 1, "unit": "n"}, {"measurement": "TEAE‐related dose interruption: nasopharyngitis", "setting": "[1]; in vivo", "value": 1, "unit": "n"}, {"measurement": "TEAE‐related dose interruption: nausea", "setting": "[1]; in vivo", "value": 3, "unit": "n"}, {"measurement": "TEAE‐related dose interruption: vomiting", "setting": "[1]; in vivo", "value": 2, "unit": "n"}, {"measurement": "Number of patients with SAE", "setting": "[1]; of 24 patients treated", "value": "three"}, {"measurement": "Plasma concentrations at 72 hours after dosing", "setting": "Phase I pharmacokinetics; 1‐16‐mg cohorts", "value": "below the limit of quantification"}, {"measurement": "AUC(0‐t)", "setting": "Phase I pharmacokinetics; [3]", "value": 162, "unit": "ng·h/mL"}, {"measurement": "C avg", "setting": "Phase I pharmacokinetics; [3]", "value": 7, "unit": "ng/mL"}, {"measurement": "C max", "setting": "Phase I pharmacokinetics; [3]", "value": 13, "unit": "ng/mL"}, {"measurement": "C min", "setting": "Phase I pharmacokinetics; [3]", "value": 5, "unit": "ng/mL"}, {"measurement": "T max", "setting": "Phase I pharmacokinetics; repeated dose QD, 30 mg (n = 2)", "value": "4 (3‐5) h"}, {"measurement": "AUC(0‐t)", "setting": "Phase I pharmacokinetics; [4]", "value": "507 ^a h × ng/mL"}, {"measurement": "C avg", "setting": "Phase I pharmacokinetics; [4]", "value": "21 ^a ng/mL"}, {"measurement": "C max", "setting": "Phase I pharmacokinetics; [4]", "value": "51 ^a ng/mL"}, {"measurement": "C min", "setting": "Phase I pharmacokinetics; [4]", "value": "11 ^a ng/mL"}, {"measurement": "T max", "setting": "Phase I pharmacokinetics; repeated dose QD, 60 mg (n = 2)", "value": "3 (2‐3) ^a h"}, {"measurement": "AUC(0‐t)", "setting": "Phase I pharmacokinetics; [5]", "value": "1340 ± 437", "unit": "ng·h/mL"}, {"measurement": "C avg", "setting": "Phase I pharmacokinetics; [5]", "value": "56 ± 18", "unit": "ng/mL"}, {"measurement": "C max", "setting": "Phase I pharmacokinetics; [5]", "value": "116 ± 4", "unit": "ng/mL"}, {"measurement": "C min", "setting": "Phase I pharmacokinetics; [5]", "value": "22 ± 9", "unit": "ng/mL"}, {"measurement": "T max", "setting": "Phase I pharmacokinetics; repeated dose QD, 100 mg (n = 3)", "value": "3 (2‐5) h"}, {"measurement": "AUC(0‐t)", "setting": "Phase I pharmacokinetics; [6]", "value": "4700 ± 3380", "unit": "ng·h/mL"}, {"measurement": "C avg", "setting": "Phase I pharmacokinetics; [6]", "value": "196 ± 141", "unit": "ng/mL"}, {"measurement": "C max", "setting": "Phase I pharmacokinetics; [6]", "value": "372 ± 173", "unit": "ng/mL"}, {"measurement": "C min", "setting": "Phase I pharmacokinetics; [6]", "value": "117 ± 116", "unit": "ng/mL"}, {"measurement": "T max", "setting": "Phase I pharmacokinetics; repeated dose QD, 140 mg (n = 3)", "value": "5 (3‐5) h"}, {"measurement": "AUC(0‐t)", "setting": "Phase I pharmacokinetics; [7]", "value": "3860 ± 764", "unit": "ng·h/mL"}, {"measurement": "C avg", "setting": "Phase I pharmacokinetics; [7]", "value": "161 ± 32", "unit": "ng/mL"}, {"measurement": "C max", "setting": "Phase I pharmacokinetics; [7]", "value": "337 ± 60", "unit": "ng/mL"}, {"measurement": "C min", "setting": "Phase I pharmacokinetics; [7]", "value": "65 ± 19", "unit": "ng/mL"}, {"measurement": "T max", "setting": "Phase I pharmacokinetics; repeated dose QD, 180 mg (n = 3)", "value": "5 (3‐5) h"}, {"measurement": "AUC(0‐inf)", "setting": "Phase I pharmacokinetics; [8]", "value": 239, "unit": "ng·h/mL"}, {"measurement": "AUC(0‐t)", "setting": "Phase I pharmacokinetics; [8]", "value": 222, "unit": "ng·h/mL"}, {"measurement": "C max", "setting": "Phase I pharmacokinetics; [8]", "value": 28, "unit": "ng/mL"}, {"measurement": "CL/F", "setting": "Phase I pharmacokinetics; [8]", "value": 127, "unit": "L/h"}, {"measurement": "T 1/2", "setting": "Phase I pharmacokinetics; [8]", "value": 23, "unit": "h"}, {"measurement": "Vz/F", "setting": "Phase I pharmacokinetics; [8]", "value": 4180, "unit": "L"}, {"measurement": "T max", "setting": "Phase I pharmacokinetics; single dose, 30 mg (n = 2)", "value": "3 (1‐5) h"}, {"measurement": "AUC(0‐inf)", "setting": "Phase I pharmacokinetics; [9]", "value": "554 ± 247", "unit": "ng·h/mL"}, {"measurement": "AUC(0‐t)", "setting": "Phase I pharmacokinetics; [9]", "value": "533 ± 257", "unit": "ng·h/mL"}, {"measurement": "C max", "setting": "Phase I pharmacokinetics; [9]", "value": "39 ± 5", "unit": "ng/mL"}, {"measurement": "CL/F", "setting": "Phase I pharmacokinetics; [9]", "value": "121 ± 43", "unit": "L/h"}, {"measurement": "T 1/2", "setting": "Phase I pharmacokinetics; [9]", "value": "23 ± 8", "unit": "h"}, {"measurement": "Vz/F", "setting": "Phase I pharmacokinetics; [9]", "value": "3790 ± 1240", "unit": "L"}, {"measurement": "T max", "setting": "Phase I pharmacokinetics; single dose, 60 mg (n = 3)", "value": "3 (3‐5) h"}, {"measurement": "AUC(0‐inf)", "setting": "Phase I pharmacokinetics; [10]", "value": "1120 ± 479", "unit": "ng·h/mL"}, {"measurement": "AUC(0‐t)", "setting": "Phase I pharmacokinetics; [10]", "value": "1080 ± 474", "unit": "ng·h/mL"}, {"measurement": "C max", "setting": "Phase I pharmacokinetics; [10]", "value": "86 ± 31", "unit": "ng/mL"}, {"measurement": "CL/F", "setting": "Phase I pharmacokinetics; [10]", "value": "103 ± 48", "unit": "L/h"}, {"measurement": "T 1/2", "setting": "Phase I pharmacokinetics; [10]", "value": "15 ± 2", "unit": "h"}, {"measurement": "Vz/F", "setting": "Phase I pharmacokinetics; [10]", "value": "2310 ± 1360", "unit": "L"}, {"measurement": "T max", "setting": "Phase I pharmacokinetics; single dose, 100 mg (n = 3)", "value": "5 (3‐5) h"}, {"measurement": "AUC(0‐inf)", "setting": "Phase I pharmacokinetics; [11]", "value": "4050 ± 3340", "unit": "ng·h/mL"}, {"measurement": "AUC(0‐t)", "setting": "Phase I pharmacokinetics; [11]", "value": "3960 ± 3230", "unit": "ng·h/mL"}, {"measurement": "C max", "setting": "Phase I pharmacokinetics; [11]", "value": "227 ± 118", "unit": "ng/mL"}, {"measurement": "CL/F", "setting": "Phase I pharmacokinetics; [11]", "value": "59 ± 50", "unit": "L/h"}, {"measurement": "T 1/2", "setting": "Phase I pharmacokinetics; [11]", "value": "27 ± 12", "unit": "h"}, {"measurement": "Vz/F", "setting": "Phase I pharmacokinetics; [11]", "value": "1670 ± 617", "unit": "L"}, {"measurement": "T max", "setting": "Phase I pharmacokinetics; single dose, 140 mg (n = 3)", "value": "5 (3‐5) h"}, {"measurement": "AUC(0‐inf)", "setting": "Phase I pharmacokinetics; [12]", "value": "2610 ± 921", "unit": "ng·h/mL"}, {"measurement": "AUC(0‐t)", "setting": "Phase I pharmacokinetics; [12]", "value": "2570 ± 933", "unit": "ng·h/mL"}, {"measurement": "C max", "setting": "Phase I pharmacokinetics; [12]", "value": "154 ± 38", "unit": "ng/mL"}, {"measurement": "CL/F", "setting": "Phase I pharmacokinetics; [12]", "value": "74 ± 22", "unit": "L/h"}, {"measurement": "T 1/2", "setting": "Phase I pharmacokinetics; [12]", "value": "24 ± 10", "unit": "h"}, {"measurement": "Vz/F", "setting": "Phase I pharmacokinetics; [12]", "value": "2550 ± 1550", "unit": "L"}, {"measurement": "T max", "setting": "Phase I pharmacokinetics; single dose, 180 mg (n = 3)", "value": "2 (2‐5) h"}, {"measurement": "C max and AUC(0‐ t ) versus dose", "setting": "Phase I pharmacokinetics; up to 180 mg", "value": "Dose‐dependent increases"}, {"measurement": "Doses with sufficient FGFR pathway inhibition", "setting": "FGFR pathway", "value": "≥ 100", "unit": "mg"}, {"measurement": "Antitumor activity in cholangiocarcinoma with FGFR2 fusion", "setting": "advanced solid tumors; 30‐mg cohort", "value": "did not show potent antitumor activity"}, {"measurement": "Reduction in diameter of the target lesion", "setting": "advanced solid tumors; 180‐mg cohort, gastric cancer with FGFR2 amplification, cycle 3 day 1, from 38 to 11 mm", "value": 71, "unit": "%"}, {"measurement": "Phosphorylation of downstream molecules including FRS2α, ERK1/2, and AKT", "setting": "FGFR", "value": "inhibited phosphorylation"}, {"measurement": "Survival effect", "setting": "[2]", "value": "significantly prolonged survival effect"}]}
